Active and inactive are the calls of the source.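 The calls were made as follows, unless noted: active = Her2 level under about 52% in both replicate screens, with viability over 70% of control (limit read from the data); inconclusive = Her2 under the limit in one screen only, or viability under 70%; inactive = Her2 level above the set limit.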
What was measured:
[1] = Her2 expression decrease, cell viability multiplex – SKBR3 breast tumor cells, AlphaScreen, ATP viability, primary screen (AID 461); conditions: SKBR3 Her2 protein level, 18-24 h, measured here: SKBR3 viability, ATP luminescence, at 10 µM;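 as to Her2 level: lower value means less Her2 protein in the cells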;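 as to viability: percent of carrier control wells set as 100% viability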
[2] = target: Receptor tyrosine-protein kinase erbB-2 (Homo sapiens) (UniProt P04626); assay: as above; conditions: 18-24 h, at 10 µM, stronger effect = lower value
[3] = reduced viability of SK-BR-3 breast cancer cells – cell-based, 24 h, human, pilot screen (AID 572;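 active = viability at or below 10% of carrier control in both of two separate runs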;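 also: compound exposure lasted between 18 and 24 h rather than exactly 24 h; 100% = carrier-treated control wells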); conditions: SK-BR-3 viability, CellTiter-Glo luminescence, at 10 µM, stronger effect = lower value
[4] = HUVEC growth inhibition – cell-based, human, primary screen (AID 575;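 active = viability at or below 30% in both replicate assays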;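 also: 100% = median of untreated cell wells with 0.1% DMSO on each plate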); conditions: HUVEC proliferation, CellTiter-Glo luminescence, 72 h; at 10 µM; stronger effect = lower value
Procedure, shortened: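 Timing: 72 h treatment at 37 °C; material: HUVEC primary cells; technique: CellTiter-Glo luminescence measuring cellular ATP; controls: vehicle and MePR control wells; measure: percent of median DMSO-control luminescence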

[5] = H69AR cell proliferation blockers – human, duplicate replicates, primary screen (AID 580;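 active = viability at or under a set limit in both replicates, limit being median viability minus 3 SD, cut at about 48% in these data, passing the limit was not always enough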;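 also: 100% = mean luminescence of untreated wells and 0% = no signal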); conditions: H69AR lung tumor cells viability, ATP luminescence, 72 h; at 10 µM; stronger effect = lower value
[6] = MRP1 drug-resistance reversers in H69AR cells – cell-based, doxorubicin co-treatment, pilot screen (AID 601;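 active = viability loss from added drug above about 55%, and viability with drug at most 40%, in both replicates, limit read from the data, passing the limit was not always enough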); conditions: CellTiter-Glo, 72 h, at 10 µM; for differential viability (reversal): stronger effect = higher value
[7] = yeast transport mutant growth inhibition pilot in 384-well plates, post-Golgi transport modulator project (AID 636; in the data active = inhibition above about 31%); conditions: absorbance 615 nm, about 18 h, stronger effect = higher value
[8] = growth suppression of yeast trafficking mutant, preliminary HTS, modulators of trafficking downstream of Golgi apparatus project, 1536-format plate, OD 615 nm (AID 637; in the data active = inhibition above about 30%); conditions: yeast transport mutant growth, absorbance 615 nm, 18 h; stronger effect = higher value
[9] = H69AR cells + 2 uM doxorubicin, measured here: viability with 2 uM doxorubicin, stronger effect = lower value
[10] = H69AR cells, compound alone cytotoxicity

Receptor tyrosine-protein kinase erbB-2 (Homo sapiens), sequence (P04626 whole entry, looked up): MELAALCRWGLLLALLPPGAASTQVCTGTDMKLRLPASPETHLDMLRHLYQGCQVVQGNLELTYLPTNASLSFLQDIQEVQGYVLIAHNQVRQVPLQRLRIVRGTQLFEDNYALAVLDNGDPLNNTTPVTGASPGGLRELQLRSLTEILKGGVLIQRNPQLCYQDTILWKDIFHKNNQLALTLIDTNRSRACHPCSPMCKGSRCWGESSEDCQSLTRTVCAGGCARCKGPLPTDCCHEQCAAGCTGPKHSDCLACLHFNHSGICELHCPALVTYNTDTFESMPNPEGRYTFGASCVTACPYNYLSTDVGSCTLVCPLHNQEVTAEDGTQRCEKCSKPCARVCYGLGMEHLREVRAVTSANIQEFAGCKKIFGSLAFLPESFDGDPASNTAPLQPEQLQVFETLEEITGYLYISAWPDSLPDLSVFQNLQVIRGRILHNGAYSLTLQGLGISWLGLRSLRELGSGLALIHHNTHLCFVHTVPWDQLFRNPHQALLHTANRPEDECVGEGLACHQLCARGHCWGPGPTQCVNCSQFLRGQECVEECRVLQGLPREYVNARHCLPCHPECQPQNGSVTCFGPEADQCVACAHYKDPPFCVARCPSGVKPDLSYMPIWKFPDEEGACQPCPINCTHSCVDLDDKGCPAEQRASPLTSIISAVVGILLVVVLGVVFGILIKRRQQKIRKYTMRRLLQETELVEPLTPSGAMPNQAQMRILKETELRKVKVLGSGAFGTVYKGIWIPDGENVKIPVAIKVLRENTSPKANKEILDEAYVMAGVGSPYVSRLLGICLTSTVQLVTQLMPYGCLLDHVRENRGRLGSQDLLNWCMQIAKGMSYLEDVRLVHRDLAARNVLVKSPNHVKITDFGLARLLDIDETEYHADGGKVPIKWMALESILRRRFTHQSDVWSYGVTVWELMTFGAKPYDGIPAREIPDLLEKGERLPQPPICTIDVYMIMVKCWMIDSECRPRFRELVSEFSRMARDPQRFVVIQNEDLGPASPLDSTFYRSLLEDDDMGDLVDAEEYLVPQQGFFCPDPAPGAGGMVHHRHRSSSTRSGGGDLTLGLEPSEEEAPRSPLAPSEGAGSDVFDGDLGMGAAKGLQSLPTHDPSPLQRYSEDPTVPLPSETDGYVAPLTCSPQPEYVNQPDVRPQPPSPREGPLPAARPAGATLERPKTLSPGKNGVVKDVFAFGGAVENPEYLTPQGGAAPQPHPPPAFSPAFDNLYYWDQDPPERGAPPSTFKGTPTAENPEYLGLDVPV

COc1ccc(-c2cc(C(F)(F)F)n3ncc(C(=O)NCC4CCCO4)c3n2)cc1 (stereo not given)
viability [1]: 84% | Her2 level [2]: 116% (inactive) | viability [3]: 84% (inactive) | viability [4]: 78.9% (inactive) | viability [5]: 41.7% (active) | differential viability (reversal) ([6]; H69AR cells + 2 uM doxorubicin): -5.95% (inactive) | viability [6, 9]: 47.6% | viability [6, 10]: 41.7% | inhibition [7]: -1.54% (inactive) | inhibition [8]: -3.67% (inactive)

Cc1ccc(C(C)n2cc(C(=O)NCCN3CCN(C)CC3)nn2)cc1 (stereo not given)
viability [1]: 106% | Her2 level [2]: 94% (inactive) | viability [3]: 106% (inactive) | viability [4]: 93.5% (inactive) | viability [5]: 86.1% (inactive) | differential viability (reversal) ([6]; H69AR cells + 2 uM doxorubicin): -5% (inactive) | viability [6, 9]: 91.1% | viability [6, 10]: 86.1% | inhibition [7]: -2.21% (inactive) | inhibition [8]: -6.19% (inactive)

Nc1nc(N)nc(-c2ccccc2)n1
viability [1]: 97.5% | Her2 level [2]: 106% (inactive) | viability [3]: 97.5% (inactive) | viability [4]: 107% (inactive) | viability [5]: 99.8% (inactive) | differential viability (reversal) ([6]; H69AR cells + 2 uM doxorubicin): 4.35% (inactive) | viability [6, 9]: 95.4% | viability [6, 10]: 99.8% | inhibition [7]: -1.05% (inactive) | inhibition [8]: -0.16% (inactive)

COc1ccc(CN(Cc2nc3ccccc3c(=O)[nH]2)C(=O)NC2CCCCC2)cc1
viability [1]: 95.5% | Her2 level [2]: 71% (inactive) | viability [3]: 95.5% (inactive) | viability [4]: 91.4% (inactive) | viability [5]: 90.2% (inactive) | differential viability (reversal) ([6]; H69AR cells + 2 uM doxorubicin): 0.78% (inactive) | viability [6, 9]: 89.4% | viability [6, 10]: 90.2% | inhibition [7]: -4.61% (inactive) | inhibition [8]: -0.5% (inactive)

O=C(NCc1cccnc1)C1c2ccccc2C(=O)N1Cc1ccco1 (stereo not given)
viability [1]: 94.5% | Her2 level [2]: 91% (inactive) | viability [3]: 94.5% (inactive) | viability [4]: 92% (inactive) | viability [5]: 92.9% (inactive) | differential viability (reversal) ([6]; H69AR cells + 2 uM doxorubicin): 11.6% (inactive) | viability [6, 9]: 81.3% | viability [6, 10]: 92.9% | inhibition [7]: -1.56% (inactive) | inhibition [8]: -3.65% (inactive)

c1ccc(Cc2nnc3n2CCCCC3)cc1
viability [1]: 99% | Her2 level [2]: 90% (inactive) | viability [3]: 99% (inactive) | viability [4]: 93.9% (inactive) | viability [5]: 99.2% (inactive) | differential viability (reversal) ([6]; H69AR cells + 2 uM doxorubicin): 1.42% (inactive) | viability [6, 9]: 97.7% | viability [6, 10]: 99.2% | inhibition [7]: -7.2% (inactive) | inhibition [8]: 0.82% (inactive)

COc1ccccc1-n1cnc(N)c1C(C)=O
viability [1]: 110% | Her2 level [2]: 103% (inactive) | viability [3]: 110% (inactive) | viability [4]: 105% (inactive) | viability [5]: 103% (inactive) | differential viability (reversal) ([6]; H69AR cells + 2 uM doxorubicin): -0.75% (inactive) | viability [6, 9]: 104% | viability [6, 10]: 103% | inhibition [7]: -4.21% (inactive) | inhibition [8]: 7.7% (inactive)

COc1ccc(N2CCN(c3nc4c(c(=O)[nH]c(=O)n4C)n3CCCc3ccccc3)CC2)cc1
viability [1]: 120% | Her2 level [2]: 102% (inactive) | viability [3]: 120% (inactive) | viability [4]: 94% (inactive) | viability [5]: 84.9% (inactive) | differential viability (reversal) ([6]; H69AR cells + 2 uM doxorubicin): -2.09% (inactive) | viability [6, 9]: 87% | viability [6, 10]: 84.9% | inhibition [7]: -6.8% (inactive) | inhibition [8]: 0.48% (inactive)

CS(=O)(=O)c1ccc2nc(NC(=O)C3C4C=CC(C4)C3C(=O)O)sc2c1 (stereo not given)
viability [1]: 96% | Her2 level [2]: 154% (inactive) | viability [3]: 96% (inactive) | viability [4]: 101% (inactive) | viability [5]: 104% (inactive) | differential viability (reversal) ([6]; H69AR cells + 2 uM doxorubicin): 13.3% (inactive) | viability [6, 9]: 90.3% | viability [6, 10]: 104% | inhibition [7]: -2.5% (inactive) | inhibition [8]: -12.8% (inactive)

CC1CCC(C(=O)NC(C(=O)NCCN2CCC(C)CC2)C(C)C)CC1 (stereo not given)
viability [1]: 126% | Her2 level [2]: 107% (inactive) | viability [3]: 126% (inactive) | viability [4]: 87.6% (inactive) | viability [5]: 81.3% (inactive) | differential viability (reversal) ([6]; H69AR cells + 2 uM doxorubicin): -6.62% (inactive) | viability [6, 9]: 87.9% | viability [6, 10]: 81.3% | inhibition [7]: -1.04% (inactive) | inhibition [8]: 13.9% (inactive)

Cc1cccc(-n2nnc(C(=O)NCc3ccccc3)c2N)c1
viability [1]: 110% | Her2 level [2]: 84.5% (inactive) | viability [3]: 110% (inactive) | viability [4]: 102% (inactive) | viability [5]: 90.4% (inactive) | differential viability (reversal) ([6]; H69AR cells + 2 uM doxorubicin): 3.36% (inactive) | viability [6, 9]: 87% | viability [6, 10]: 90.4% | inhibition [7]: 0.92% (inactive) | inhibition [8]: -3.45% (inactive)

Cc1ccc(N2C(=O)c3ccccc3C2Nc2cccnc2)nc1 (stereo not given)
viability [1]: 94% | Her2 level [2]: 99.5% (inactive) | viability [3]: 94% (inactive) | viability [4]: 85.4% (inactive) | viability [5]: 83.3% (inactive) | differential viability (reversal) ([6]; H69AR cells + 2 uM doxorubicin): -10.8% (inactive) | viability [6, 9]: 94.1% | viability [6, 10]: 83.3% | inhibition [7]: -2.18% (inactive) | inhibition [8]: -1.33% (inactive)

Cc1cc(SCC(N)=O)nc(SCC(=O)c2ccccc2)n1
viability [1]: 92.5% | Her2 level [2]: 89% (inactive) | viability [3]: 92.5% (inactive) | viability [4]: 106% (inactive) | viability [5]: 99.8% (inactive) | differential viability (reversal) ([6]; H69AR cells + 2 uM doxorubicin): 10.1% (inactive) | viability [6, 9]: 89.7% | viability [6, 10]: 99.8% | inhibition [7]: -0.53% (inactive) | inhibition [8]: -5.08% (inactive)

COc1cccc(OC)c1C(=O)Nc1cccc(C(C)=O)c1
viability [1]: 103% | Her2 level [2]: 99% (inactive) | viability [3]: 103% (inactive) | viability [4]: 98.8% (inactive) | viability [5]: 98.7% (inactive) | differential viability (reversal) ([6]; H69AR cells + 2 uM doxorubicin): 6.47% (inactive) | viability [6, 9]: 92.2% | viability [6, 10]: 98.7% | inhibition [7]: -6.27% (inactive) | inhibition [8]: 0.48% (inactive)
